Measured values: ChEMBL document CHEMBL1124070, “Potential anticancer agents: 5-(N-substituted-aminocarbonyl)- and 5-(N-substituted-aminothiocarbonyl)-5,6,7,8-tetrahydrofolic acids” (J Med Chem, 1988)
pEC50, pIC50: −log10 of the molar value. Activity calls are given as the source filed them. The rule behind the calls is not given here.

Key:
[1] = Compound was tested for activity against 10 isolated folate-utilizing enzymes; IA=Inactive
L1210 = assay: Compound was tested for activity against L1210 cells in mice; IA=Inactive; type: functional, cell-based; settings: Mus musculus
HEp-2 [2] = assay: Dose of compound required to inhibit colony formation of H.Ep-2 cells; type: functional, cell-based; settings: Homo sapiens
Summary of the method: (§1)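 Colony-forming viability assay in H.Ep.-2 cells. The ED50 is the concentration that inhibits colony formation by 50%.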

P388 = assay: Compound was tested for cytotoxicity against P388 cells; IA=Inactive; type: functional, cell-based; settings: Mus musculus
HEp-2 [3] = assay: Effective dose required to inhibit colony formation of H.Ep-2 cells; type: functional; settings: Homo sapiens, read-out: ED50 (the source's name); summary of the method: as §1

Q: With `NC(=O)N1c2c(O)nc(N)nc2NCC1CNc1ccc(C(=O)NC(CCC(=O)O)C(=O)O)cc1` (stereo not given) as the molecule, how does the Activity [1] read?
A: The Activity was “inactive”.

Q: And the Cytotoxicity (L1210)?
A: The Cytotoxicity was “inactive”.

Q: For `CC/N=C(\S)N1c2c(O)nc(N)nc2NCC1CNc1ccc(C(=O)NC(CCC(=O)O)C(=O)O)cc1` (stereo not given), which Activity [1] is on record?
A: The Activity was “inactive”.

Q: And the Cytotoxicity (L1210)?
A: The Cytotoxicity was “inactive”.

Q: With `CCOC(=O)CCCCCCCC/N=C(\S)N1c2c(O)nc(N)nc2NCC1CNc1ccc(C(=O)NC(CCC(=O)O)C(=O)O)cc1` (stereo not given) as the molecule, how does the pIC50 (HEp-2 [2]) read?
A: The pIC50 was less than 4.60.

Q: And the Cytotoxicity (P388)?
A: Its Cytotoxicity is “inactive”.

Q: With `CCOC(=O)CCCCCCCNC(=O)N1c2c(O)nc(N)nc2NCC1CNc1ccc(C(=O)NC(CCC(=O)O)C(=O)O)cc1` (stereo not given) as the molecule, how does the pEC50 (HEp-2 [3]) read?
A: The pEC50 was 4.62.

Q: With `CCOC(=O)CCCCCC/N=C(\S)N1c2c(O)nc(N)nc2NCC1CNc1ccc(C(=O)NC(CCC(=O)O)C(=O)O)cc1` (stereo not given) as the molecule, how does the pIC50 (HEp-2 [2]) read?
A: The pIC50 was less than 4.60.

Q: What does the source list for `CCOC(=O)CCCCCCNC(=O)N1c2c(O)nc(N)nc2NCC1CNc1ccc(C(=O)NC(CCC(=O)O)C(=O)O)cc1` (stereo not given)?
A: Cytotoxicity (P388): inactive; pEC50 (HEp-2 [3]): 5.40

Q: What does the source list for `CCOC(=O)CCCCCNC(=O)N1c2c(O)nc(N)nc2NCC1CNc1ccc(C(=O)NC(CCC(=O)O)C(=O)O)cc1` (stereo not given)?
A: Cytotoxicity (P388): inactive; pEC50 (HEp-2 [3]): 4.89

Q: Which Activity [1] does the source give for `Nc1nc(O)c2c(n1)NCC(CNc1ccc(C(=O)NC(CCC(=O)O)C(=O)O)cc1)N2C(=O)NCCCl` (stereo not given) here?
A: Its Activity is “inactive”.

Q: What about the Cytotoxicity (L1210) of the same molecule?
A: The Cytotoxicity was “inactive”.

Q: Which results are given for `CCOC(=O)CCCCCCCCNC(=O)N1c2c(O)nc(N)nc2NCC1CNc1ccc(C(=O)NC(CCC(=O)O)C(=O)O)cc1` (stereo not given)?
A: Cytotoxicity (P388): inactive; pEC50 (HEp-2 [3]): 4.46

Q: With `CCOC(=O)CCCCCCC/N=C(\S)N1c2c(O)nc(N)nc2NCC1CNc1ccc(C(=O)NC(CCC(=O)O)C(=O)O)cc1` (stereo not given) as the molecule, how does the pIC50 (HEp-2 [2]) read?
A: Its pIC50 is less than 4.60.

Q: For `Nc1nc(O)c2c(n1)NCC(CNc1ccc(C(=O)NC(CCC(=O)O)C(=O)O)cc1)N2/C(S)=N/c1ccccc1` (stereo not given), which Activity [1] is on record?
A: The Activity was “inactive”.

Q: What about the Cytotoxicity (L1210) of the same molecule?
A: Its Cytotoxicity is “inactive”.

Q: With `CCOC(=O)CCCCC/N=C(\S)N1c2c(O)nc(N)nc2NCC1CNc1ccc(C(=O)NC(CCC(=O)O)C(=O)O)cc1` (stereo not given) as the molecule, how does the pIC50 (HEp-2 [2]) read?
A: Its pIC50 is less than 4.60.
